Active and inactive are the calls of the source. The rule behind the calls is not given here.

Experiment [1] deals with HEK293. Kind of experiment: Effect on Wnt/[…] reporter pathway in HEK293 cells expressing super(8X)TOPFlash reporter assessed as luciferase activity in presence of Wnt-3a. In kind it is functional, cell-based. Particulars: Homo sapiens. A digest of the protocol: (§1)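 HEK293 cells transfected with Super(8X)TOPFlash reporter plus renilla control; 24 h post-transfection, compound added over a dose range with or without Wnt-3a conditioned medium (1:1 vol/vol to growth medium); firefly luciferase read 36 h later, normalized to renilla; error bars SD.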

For experiment [2], the system named is HEK293. As to the kind of experiment: Induction of Wnt-3a-induced Axin2 gene expression in HEK293 cells in presence of Wnt-3a. It counts as functional, cell-based. Particulars: Homo sapiens.
Experiment [3] can be described thus: Activation of Wnt/[…] pathway in Xenopus embryos assessed as full axis formation at 10 uM in presence of XWnt-8 RNA after 24 hrs. In kind it is functional. The method, boiled down:
(§2)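 XWnt-8 RNA (0.5 pg) co-injected with 10 nL of 10 μM compound (or 10 nL water) into one ventral blastomere at 16- to 32-cell stage; embryos kept 24 h, then scored for partial versus full double axis formation.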

The test system of experiment [4] is HEK293. Kind of experiment: Effect on Wnt/[…] reporter pathway in HEK293 cells expressing super(8X)TOPFlash reporter plasmid assessed as luciferase activity. In kind it is functional, Homo sapiens. The method, boiled down:
as §1

Experiment [5] has as its target ADP-ribosylation factor 6 (Mus musculus) (UniProt P62331). Kind of experiment: Inhibition of ADP-ribosylation factor 6 activity in mouse NIH3T3 cells assessed as increase in endogenous ARF6-GTP level at 1 uM relative to control. It counts as cell-based.
For experiment [6], the system named is HEK293. Kind of experiment: Induction of Wnt-3a-induced DKK1 gene expression in HEK293 cells in presence of Wnt-3a. In kind it is functional, cell-based. The note with it: Homo sapiens.
In experiment [7] the test system is HEK293. As to the kind of experiment: Effect on Wnt/[…] reporter pathway in HEK293 cells expressing superFOPFlash reporter plasmid assessed as luciferase activity at 0.11 to 25 uM in presence of Wnt-3a. In kind it is functional, cell-based. The note with it: Homo sapiens, 0.011 to 25 uM, in the assay text read “0.011 to 25 uM” for “0.11 to 25 uM”. The method, boiled down:
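SuperFOPFlash reporter (mutated β-catenin/TCF sites) transfected into HEK293 cells; compound 0.011–25 μM given with Wnt-3a conditioned medium 24 h after transfection; luciferase read after 36 h, normalized to renilla.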

The subject of experiment [8] is MDA-MB-231. As to the kind of experiment: Inhibition of migration of AMAP1 expressing human MDA-MB-231 cells. In kind it is functional, cell-based. A digest of the protocol: (§3)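 Modified Boyden chambers, filter underside coated with 5 μg/cm² Matrigel; MDA-MB-231 cells (5,000/well) seeded upper chamber in RPMI1640 with 0.5% BSA plus compound, lower chamber DMEM with 10% FBS; after 12 h, cells on lower side counted by microscopy versus DMSO.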

Experiment [9] addresses ADP-ribosylation factor GTPase-activating protein 1, ARFGAP1 (Homo sapiens) (UniProt Q8N6T3). Kind of experiment: Binding affinity to purified ARFGAP1 by surface plasmon resonance analysis. (SPR reads the build-up and loss of mass on a sensor chip optically.)
Experiment [10] concerns MDA-MB-231. Kind of experiment: Inhibition of migration of AMAP1 expressing human MDA-MB-231 cells at 2.5 uM relative to control. It counts as functional. The arrangement: scale not given: the % may be the effect or the level left. A digest of the protocol: as §3
Experiment [11] concerns the target ADP-ribosylation factor 6 (Mus musculus) (UniProt P62331). Kind of experiment: Inhibition of ADP-ribosylation factor 6 activity in mouse NIH3T3 cells assessed as increase in endogenous ARF6-GTP level at 2.5 uM relative to control. It counts as cell-based.
Experiment [12] concerns HEK293. As to the kind of experiment: Effect on Wnt/[…] reporter pathway in HEK293 cells expressing super(8X)TOPFlash reporter assessed as luciferase activity at 2.5 uM in presence of Wnt-3a. It counts as functional, Homo sapiens. The method, boiled down: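 HEK293 cells (20,000/well) reverse-transfected with Super(8X)TOPFlash and pTK-RL (Fugene6), 24 h at 37°C; compound 2.5 μM plus Wnt-3a conditioned medium (1:1 vol/vol) added; Dual-Glo luciferase read 36 h later, fold activation normalized to renilla; mean of three independent data points.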

Experiment [13] relates to HEK293. As to the kind of experiment: Effect on Wnt/[…] reporter pathway in HEK293 cells expressing super(8X)TOPFlash reporter plasmid assessed as luciferase activity in presence of recombinant Wnt-3a. It counts as functional, cell-based. The note with it: Homo sapiens.
A short description of experiment [14]: Activation of Wnt/[…] pathway in Xenopus embryos assessed as partial double axis formation at 10 uM in presence of XWnt-8 RNA after 24 hrs. In kind it is functional. The method, boiled down: as §2
For experiment [15], the system named is HEK293. Kind of experiment: Reduction of super(8X)TOPFlash reporter activity in HEK293 cells at 0.25 uM in presence of Wnt-3a conditional medium relative to control. It counts as functional, Homo sapiens. Details: scale not given: the % may be the effect or the level left. The method, boiled down:
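HEK293 cells carrying the Super(8X)TOPFlash luciferase reporter, treated at 0.25 μM in Wnt-3a conditioned medium; reporter luciferase activity compared with DMSO-treated control cells under the same Wnt-3a stimulation.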

Chain of ADP-ribosylation factor 6 (Mus musculus) (P62331 whole entry): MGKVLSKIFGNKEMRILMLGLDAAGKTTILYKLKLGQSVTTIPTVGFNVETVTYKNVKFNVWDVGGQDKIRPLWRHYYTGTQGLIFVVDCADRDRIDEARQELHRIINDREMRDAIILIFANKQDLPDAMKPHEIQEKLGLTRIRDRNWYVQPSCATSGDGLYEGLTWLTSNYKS
Chain of ADP-ribosylation factor GTPase-activating protein 1, ARFGAP1 (Homo sapiens) (Q8N6T3 whole entry, looked up): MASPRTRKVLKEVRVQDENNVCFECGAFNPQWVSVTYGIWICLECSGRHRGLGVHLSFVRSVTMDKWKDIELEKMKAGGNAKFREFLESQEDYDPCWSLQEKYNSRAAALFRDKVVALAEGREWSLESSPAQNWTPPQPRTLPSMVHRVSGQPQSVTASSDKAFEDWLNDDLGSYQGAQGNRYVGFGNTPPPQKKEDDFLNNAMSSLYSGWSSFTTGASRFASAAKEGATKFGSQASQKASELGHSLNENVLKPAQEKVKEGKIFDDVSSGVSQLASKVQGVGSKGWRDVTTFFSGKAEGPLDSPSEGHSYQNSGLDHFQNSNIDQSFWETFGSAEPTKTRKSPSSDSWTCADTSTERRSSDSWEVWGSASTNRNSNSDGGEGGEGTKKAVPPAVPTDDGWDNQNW

`OC[C@H](Cc1ccccc1)Nc1nc(Oc2cccc(-c3ccccc3)c2)nc2c1ncn2Cc1ccc(-c2ccccc2)cc1`: the EC50 in the experiment on HEK293 [1] came to 3.1 µM.
On to `FC(F)(F)c1ccc(Cn2cnc3c(NCCc4ccccc4)nc(Oc4ccc5c(c4)CCC5)nc32)cc1`, for which, in the experiment with HEK293 [1], the EC50 was > 7.1 µM.
Regarding `OC[C@H](Cc1ccccc1)Nc1nc(Oc2ccc3c(c2)CCC3)nc2c1ncn2Cc1ccc(-c2ccccc2)cc1`, the result (in the experiment with HEK293 [2]; in experiment [5]; in the experiment with HEK293 [6]; in [11]; with HEK293 [13]) was Active. Besides, the Activity in experiment [3] is 20.9%; in the experiment with HEK293 [4], 2; in the experiment on MDA-MB-231 [8], “Dose-dependent effect”; with MDA-MB-231 [10], 80%; with HEK293 [12] it was 200; in experiment [14] it was 30.2%. Also, the EC50 in the experiment with HEK293 [1] worked out at 0.5 µM. Moreover, the outcome with HEK293 [7] was inactive. In [9], this compound showed a Kd of 0.62 µM.
On to `O=[N+]([O-])c1ccc(-c2ccc(Cn3cnc4c(N[C@H](CO)Cc5ccccc5)nc(Oc5ccc6c(c5)CCC6)nc43)cc2)cc1`, for which the EC50 in the experiment on HEK293 [1] was determined as 1.5 µM.
Still for that read-out and setting: to `O=[N+]([O-])c1ccc(C[C@@H](CO)Nc2nc(Oc3ccc4c(c3)CCC4)nc3c2ncn3Cc2ccc(-c3ccccc3)cc2)cc1` belongs 0.4 µM; to `CC1(C)Cc2cc(Oc3nc(NCc4ccccc4)c4ncn(Cc5ccc(-c6ccccc6)cc5)c4n3)ccc2O1`, 1.7 µM; to `OC[C@H](Cc1ccccc1)Nc1nc(Oc2cccc3ccccc23)nc2c1ncn2Cc1ccc(-c2ccccc2)cc1`, 4.6 µM.
For `[N-]=[N+]=Nc1ccc(C[C@@H](CO)Nc2nc(Oc3ccc4c(c3)CCC4)nc3c2ncn3Cc2ccc(-c3ccccc3)cc2)cc1`, the EC50 in the experiment with HEK293 [1] was determined as 0.6 µM.
Regarding `C[C@H]1CCC/C=C/[C@@H]2C[C@H](O)C[C@H]2[C@H](O)/C=C/C(=O)O1` [BREFELDIN A], the Activity in the experiment on HEK293 [15] turned out to be 50%.
Consider `OC[C@H](Cc1ccccc1)Nc1nc(Oc2ccc3c(c2)CCC3)nc2c1ncn2Cc1ccccc1`, for which the EC50 in the experiment on HEK293 [1] is > 7.1 µM.
As to `OC[C@H](Cc1ccccc1)Nc1nc(Nc2cccc3ccccc23)nc2c1ncn2Cc1ccc(-c2ccccc2)cc1`, in the experiment with HEK293 [1], the EC50 is > 7.1 µM.
Turning to `OC[C@@H](Cc1ccccc1)Nc1nc(Oc2ccc3c(c2)CCC3)nc2c1ncn2Cc1ccc(-c2ccccc2)cc1`, the EC50 in the experiment on HEK293 [1] was > 7.1 µM.
The same measure, in the same setting: in the case of `OC[C@H](Cc1ccccc1)Nc1nc(NCc2ccc3c(c2)OCO3)nc2c1ncn2Cc1ccc(-c2ccccc2)cc1` it was > 7.1 µM.

What is called EC50 is the midpoint of the concentration-response curve. As usually defined, the Kd is a measure of binding affinity in units of concentration.

Source of the values: ChEMBL document CHEMBL1142220, “Small-molecule synergist of the Wnt/beta-catenin signaling pathway” (Proc Natl Acad Sci U S A, 2007).
